Measured values published in ChEMBL document CHEMBL4680103, “In Vitro and in Vivo Anti-Trypanosoma cruzi Activity of New Arylamine Mannich Base-Type Derivatives” (J Med Chem, 2016).
Active and inactive are the calls of the source. The calls are words filed in the database; no cut-off is given here.

Tests used:
Trypanosoma cruzi [1] = assay: Antitrypanosomal activity against Trypanosoma cruzi infected in African green monkey Vero cells assessed as reduction in number of trypomastigotes measured up to 10 days by Giemsa staining based hemocytometry; format: functional; conditions: time day <=10
In short: (§1)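 Vero cells infected with metacyclic forms (10:1) were exposed to one concentration per compound immediately after infection for 12 h at 37 °C, 5% CO2. After washing, cultures were kept 10 days with fresh medium every 48 h. Every 48 h, % infected cells and amastigotes per infected cell (200 Giemsa-stained cells) and medium trypomastigotes (Neubauer) were scored. Means of three experiments.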

Trypanosoma cruzi [2] = assay: Antitrypanosomal activity against Trypanosoma cruzi infected in African green monkey Vero cells assessed as reduction in number of amastigotes per infected cell measured up to 10 days by Giemsa staining based hemocytometry; format: functional; conditions: time day <=10; in short: as §1
Trypanosoma cruzi [3] = assay: Antitrypanosomal activity against Trypanosoma cruzi Arequipa amastigote forms infected in African green monkey Vero cells incubated for 72 hrs by Giemsa staining based micrscopy; format: functional, organism-based
In short: (§2)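 Vero cells (RPMI, 10% inactivated FBS, 37 °C, 5% CO2) were seeded at 1×10^4/well on coverslips and cultured 2 days. They were infected 24 h with metacyclic forms at 10:1. After washing off free parasites, drugs were added at 0.1–100 µM for 72 h. Slides were methanol-fixed and Giemsa-stained; amastigotes were counted in 200 host cells versus untreated. IC50 was calculated.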

Trypanosoma cruzi [4] = assay: Antitrypanosomal activity against Trypanosoma cruzi Tulahuen trypomastigote froms infected in mouse blood incubated for 24 hrs by Neubauer chamber based assay; format: functional, organism-based
In short: (§3)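 Mouse blood taken at peak parasitemia (day 7) was diluted with uninfected blood to 4×10^6 trypomastigotes/mL, then 1:2 in RPMI 1640. Drugs from DMSO stocks were added at 1, 10, 25, 50 and 100 µM and incubated 24 h at 4–8 °C. Parasites were counted in a Neubauer chamber in triplicate. IC50 was calculated versus control.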

Trypanosoma cruzi [5] = assay: Antitrypanosomal activity against Trypanosoma cruzi SN3 amastigote forms infected in African green monkey Vero cells incubated for 72 hrs by Giemsa staining based micrscopy; format: functional, organism-based; in short: as §2
Trypanosoma cruzi [6] = assay: Antitrypanosomal activity against Trypanosoma cruzi SN3 trypomastigote froms infected in mouse blood incubated for 24 hrs by Neubauer chamber based assay; format: functional, organism-based; in short: as §3
Trypanosoma cruzi [7] = assay: Antitrypanosomal activity against Trypanosoma cruzi Arequipa trypomastigotes infected in BALB/c mouse assessed as reduction in mouse mortality measured during acute phase (days 0 to 40 post infection) at 50 to 100 mg/kg, po dosed on alternating days (7 to 15 days post infection); format: functional, organism-based; conditions: dose 50-100 mg/kg
Trypanosoma cruzi [8] = assay: Antitrypanosomal activity against Trypanosoma cruzi Arequipa trypomastigotes infected in BALB/c mouse assessed as parasitemia re-activation level measured during chronic phase ( day 90 post infection) at 50 mg/kg, po dosed on alternating days (7 to 15 days post infection) relative to acute phase infection (reference value: […]%); format: functional
Trypanosoma cruzi [9] = assay: (§4) Antitrypanosomal activity against Trypanosoma cruzi Arequipa trypomastigotes infected in BALB/c mouse assessed as reduction in parasitemia level in brain measured during acute phase (days 0 to 40 post infection) at 100 mg/kg, po dosed on alternating days (7 to 15 days post infection) by PCR analysis; format: functional, organism-based
Trypanosoma cruzi [10] = assay: as §4, with “stomach” for “brain”; format: functional, organism-based
Trypanosoma cruzi [11] = assay: as §4, with “muscle” for “brain”; format: functional, organism-based
Trypanosoma cruzi [12] = assay: Inhibition of Trypanosoma cruzi Arequipa Fe-SOD at <50 uM by NBT dye based spectrophotometry; conditions: dose microM <50
In short: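 Fe-SOD source: Arequipa epimastigote homogenate (STE buffer pH 7.8, sonication, centrifugation, supernatant; protein by Bradford); CuZn-SOD was commercial human erythrocyte enzyme. Activity was measured as NBT reduction by superoxide in 50 mM potassium phosphate pH 7.8, with compounds at 5 concentrations (1–100 µM). A560 was read before and after 10 min under lamp light with stirring. Three rate determinations; Newman–Keuls test.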

[13] = Genotoxicity in Salmonella typhimurium TA98 at 0.03 to 2.25 ug/plate incubated for 48 hrs in absence of liver S9 fraction by Ames test; format: toxicity; conditions: salmonella enterica subsp. enterica serovar typhimurium, s9, 48 h
In short: (§5)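 Preincubation Ames assay. […] Top agar with trace histidine/biotin (0.05 mM each) was added and poured onto glucose minimal agar. Plates were incubated 48 h at 37 °C and His+ revertants counted. DMSO was the negative control, with strain-appropriate positive controls. Technical triplicates.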

[14] = Genotoxicity in Salmonella typhimurium TA98 at 0.03 to 2.25 ug/plate incubated for 48 hrs in presence of liver S9 fraction by Ames test; format: toxicity, subcellular; conditions: salmonella enterica subsp. enterica serovar typhimurium, s9, 48 h; in short: as §5
[15] = Genotoxicity in Salmonella typhimurium TA100 at 0.03 to 2.25 ug/plate incubated for 48 hrs in absence of liver S9 fraction by Ames test; format: toxicity; conditions: salmonella enterica subsp. enterica serovar typhimurium, s9, 48 h; in short: as §5
[16] = Genotoxicity in Salmonella typhimurium TA102 at 0.03 to 2.25 ug/plate incubated for 48 hrs in presence of liver S9 fraction by Ames test; format: toxicity, subcellular; conditions: salmonella enterica subsp. enterica serovar typhimurium, s9, 48 h; in short: as §5
[17] = Genotoxicity in Salmonella typhimurium TA102 at 0.03 to 2.25 ug/plate incubated for 48 hrs in absence of liver S9 fraction by Ames test; format: toxicity; conditions: salmonella enterica subsp. enterica serovar typhimurium, s9, 48 h; in short: as §5
[18] = Genotoxicity in Salmonella typhimurium TA1537 at 0.03 to 2.25 ug/plate incubated for 48 hrs in presence of liver S9 fraction by Ames test; format: toxicity, subcellular; conditions: salmonella enterica subsp. enterica serovar typhimurium, s9, 48 h; in short: as §5

IC50 (Trypanosoma cruzi [3]) [µM] | IC50 (Trypanosoma cruzi [4]) [µM] | IC50 (Trypanosoma cruzi [5]) [µM] | IC50 (Trypanosoma cruzi [6]) [µM] | inhibition (Trypanosoma cruzi [12]) [%] | Compound | inhibition (INH) (Trypanosoma cruzi [1]) [%] | inhibition (INH) (Trypanosoma cruzi [2]) [%] | Activity (Trypanosoma cruzi [7]) | Activity (Trypanosoma cruzi [8]) [%] | Activity (Trypanosoma cruzi [9]) | Activity (Trypanosoma cruzi [10]) | Activity (Trypanosoma cruzi [11]) | Activity [13] | Activity [14] | Activity [15] | Activity [16] | Activity [17] | Activity [18]
12.7 | 1.9 | 7.9 | 5.1 | 100 | O=C(CCN1CCN(c2ccc(F)cc2)CC1)c1csc2ccc(F)cc12 | 47 | 49 | Active | 0 | Active | Active | Active | Non-Toxic | Non-Toxic | Non-Toxic | Non-Toxic | Non-Toxic | Non-Toxic
27.9 | 45.8 | 8.7 | 6.6 | – | O=C(CCN1CCN(c2ccc(C(F)(F)F)cc2)CC1)c1csc2ccc(F)cc12 | 68 | 64 | Active | – | Active | Active | Active | Non-Toxic | Non-Toxic | Non-Toxic | Non-Toxic | Non-Toxic | Non-Toxic
